Among the data in ChEMBL document CHEMBL1154183, “Structure-based optimization of potent and selective inhibitors of the tyrosine kinase erythropoietin producing human hepatocellular carcinoma receptor B4 (EphB4)” (J Med Chem, 2009) are IC50 and Activity values, retold here.

Test [1] concerns the target T1, Ephrin type-B receptor 4 (Homo sapiens, UniProt P54760).
T1 sequence (P54760 whole entry): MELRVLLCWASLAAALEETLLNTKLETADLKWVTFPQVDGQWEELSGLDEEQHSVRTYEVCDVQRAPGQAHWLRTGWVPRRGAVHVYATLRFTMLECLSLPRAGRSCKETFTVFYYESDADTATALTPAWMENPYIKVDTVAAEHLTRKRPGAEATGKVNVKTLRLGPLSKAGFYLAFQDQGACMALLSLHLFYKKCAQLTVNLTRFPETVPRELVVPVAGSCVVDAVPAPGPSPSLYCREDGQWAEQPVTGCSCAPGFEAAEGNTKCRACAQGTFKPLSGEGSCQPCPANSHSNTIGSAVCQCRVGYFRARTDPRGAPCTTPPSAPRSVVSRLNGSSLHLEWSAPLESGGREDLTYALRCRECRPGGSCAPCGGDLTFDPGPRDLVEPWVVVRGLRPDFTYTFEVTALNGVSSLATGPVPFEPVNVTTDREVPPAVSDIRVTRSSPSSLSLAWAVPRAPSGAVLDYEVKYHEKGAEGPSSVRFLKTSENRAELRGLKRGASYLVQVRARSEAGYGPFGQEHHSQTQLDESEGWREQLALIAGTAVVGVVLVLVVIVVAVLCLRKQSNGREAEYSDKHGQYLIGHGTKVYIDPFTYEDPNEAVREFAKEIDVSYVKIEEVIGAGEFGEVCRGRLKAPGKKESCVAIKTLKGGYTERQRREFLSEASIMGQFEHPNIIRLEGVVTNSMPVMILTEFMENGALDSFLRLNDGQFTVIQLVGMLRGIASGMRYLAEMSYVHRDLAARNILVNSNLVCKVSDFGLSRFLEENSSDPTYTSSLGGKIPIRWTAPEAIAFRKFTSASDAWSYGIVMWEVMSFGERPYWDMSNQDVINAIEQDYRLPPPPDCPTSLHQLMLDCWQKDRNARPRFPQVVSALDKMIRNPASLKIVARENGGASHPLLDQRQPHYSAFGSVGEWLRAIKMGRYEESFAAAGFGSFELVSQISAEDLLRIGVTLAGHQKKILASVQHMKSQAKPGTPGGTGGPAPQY
In words: Inhibition of EphB4 assessed as blockade of synthetic substrate phosphorylation by FRET assay.

The target of test [2] is T2, Ephrin type-B receptor 4 (Homo sapiens) (UniProt P54760).
T2 sequence (whole entry): T1 sequence (P54760 whole entry)
In words: Inhibition of EphB4 assessed as blockade of synthetic substrate phosphorylation at 10 uM by FRET assay. The arrangement: scale not given: the % may be the effect or the level left. Put shortly: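 Z'-LYTE FRET kinase assay with Tyr 1 peptide substrate. Final EphB4 25 ng/μL, ATP 125 μM (near Km), 30 °C for 2 h. Excitation 400 nm, emission at 445 and 520 nm, read as fluorescence progress curves. Inhibition of substrate phosphorylation was measured.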

For test [3], the target named is T1, Ephrin type-B receptor 4. As to the kind of experiment: Inhibition of EphB4 by [gamma33-P]ATP based assay.

SMILES strings stand for the structures. A value given as a limit tells only on which side of the number the result lay.

Take `CCCCn1c(-c2ccccc2O)cn2c3c(=O)[nH]c(=O)n(C)c3nc12`: the IC50 in test [1] worked out at 1.6 µM.

Consider `CCCCn1c(-c2ccc(C)cc2)cn2c3c(=O)[nH]c(=O)n(C)c3nc12`, for which the Activity in test [2] was found to be 38%.

On to `COc1ccccc1-n1c(-c2cccc(O)c2C)cn2c3c(=O)[nH]c(=O)n(C)c3nc12`, for which, in test [1], the 50% inhibitory concentration (IC50) came to 1.2 µM.

As to `CCCCn1c(-c2cccc(C)c2)cn2c3c(=O)[nH]c(=O)n(C)c3nc12`, the Activity in test [2] is 37%.

In the case of `COc1ccccc1-n1c(-c2ccc(F)cc2)cn2c3c(=O)[nH]c(=O)n(Cc4ccccc4)c3nc12`, in test [1], the IC50 is greater than 10 µM.

In the case of `COc1ccccc1-n1c(-c2ccc(C#N)cc2)cn2c3c(=O)[nH]c(=O)n(C)c3nc12`, in test [1], the IC50 was greater than 20 µM.

For `COc1ccccc1-n1c(-c2ccc(F)cc2)cn2c3c(=O)[nH]c(=O)[nH]c3nc12`, the IC50 in test [1] came out at 5.4 µM.

Consider `COc1ccccc1-n1c(-c2ccc(O)cc2C)cn2c3c(=O)[nH]c(=O)n(C)c3nc12`, for which, in test [1], the IC50 came to 0.236 µM.

`COc1ccccc1-n1c(-c2ccc3c(c2)OCO3)cn2c3c(=O)[nH]c(=O)n(C)c3nc12`: the half-maximal inhibitory concentration (IC50) in test [1] is greater than 20 µM.

For the compound `COc1ccccc1-n1c(-c2ccc(O)cc2)cn2c3c(=O)[nH]c(=O)n(C)c3nc12`, the Activity in test [2] stood at 59%.

Regarding `COc1ccccc1-n1c(-c2ccc(C(=O)O)cc2)cn2c3c(=O)[nH]c(=O)n(C)c3nc12`, the IC50 in test [1] is greater than 20 µM.

In turn, `Cn1c(=O)[nH]c(=O)c2c1nc1n(CCCCO)c(-c3ccccc3)cn21` displayed an IC50 in test [3] of 5.68 µM.

In the case of `CCCCn1c(-c2cccc(OC)c2)cn2c3c(=O)[nH]c(=O)n(C)c3nc12`, in test [2], the Activity turned out to be 36%.

With `CCCCn1c(-c2ccc(OC)cc2)cn2c3c(=O)[nH]c(=O)n(C)c3nc12`, the IC50 in test [1] was greater than 10 µM.

For `Cn1c(=O)[nH]c(=O)c2c1nc1n(CCCCO)c(-c3ccc4c(c3)OCO4)cn21`, the Activity in test [2] was 42%.

For the compound `COc1ccccc1-n1c(-c2cccc(O)c2)cn2c3c(=O)[nH]c(=O)n(C)c3nc12`, the IC50 in test [1] amounted to 0.368 µM; in test [3] it was 0.213 µM.

Consider `COc1ccccc1-n1c(-c2cccc(C)c2)cn2c3c(=O)[nH]c(=O)n(C)c3nc12`, for which the IC50 in test [1] was greater than 10 µM.

Consider `COc1ccccc1-n1c(-c2cccc3c2OCO3)cn2c3c(=O)[nH]c(=O)n(C)c3nc12`, for which, in test [2], the Activity worked out at 30%.

As for `COc1ccccc1-n1c(-c2ccc([N+](=O)[O-])cc2)cn2c3c(=O)[nH]c(=O)n(C)c3nc12`, the IC50 in test [1] is greater than 20 µM.

For `COc1ccccc1-n1c(-c2ccccc2)cn2c3c(=O)[nH]c(=O)n(Cc4ccccc4)c3nc12`, the IC50 in test [1] was greater than 10 µM.

As for `CCCCn1c(-c2ccc(O)cc2)cn2c3c(=O)[nH]c(=O)n(C)c3nc12`, in test [1], the IC50 was 0.558 µM.

On to `COc1ccccc1-n1c(-c2ccccc2O)cn2c3c(=O)[nH]c(=O)n(C)c3nc12`, for which the Activity in test [2] was 64%.

For `CCCCn1c(-c2ccccc2OC)cn2c3c(=O)[nH]c(=O)n(C)c3nc12`, the IC50 in test [1] was greater than 10 µM.

As for `CCCCn1c(-c2cccc(O)c2)cn2c3c(=O)[nH]c(=O)n(C)c3nc12`, the IC50 in test [1] came to 0.691 µM.

As a reminder, the IC50 is the concentration that inhibits the measured activity by half.
